Test results published in publication PMC11638133 (Journal of Veterinary Internal Medicine, 2024).
Values belong to the compound of their own block, whether it stands above or below them.

Legend:
[1] = Plasma pharmacokinetics of active drug metabolites after oral CARDALIS®; format: in vivo, beagle dogs; conditions: linear mixed model, AUC over the first 24 hours, natural logarithmic scale
Summary of the method: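 Healthy purpose-bred beagles, 6 per group, were fed a low-sodium diet for 5 days, then given an oral ACE-inhibitor/mineralocorticoid-antagonist combination for 14 days at 0.25+2 mg/kg q24h, 0.25+2 mg/kg q12h or 0.5+4 mg/kg q12h. Serial Day-13 plasma was stored at −80°C, and three active metabolites were measured by LC-MS/MS. […] Dose–AUC used a linear mixed model (dog random effect, ln scale).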

[2] = test system: renin‐angiotensin‐aldosterone system (RAAS); conditions: cited from earlier work
[3] = test system: renin‐angiotensin‐aldosterone system (RAAS); conditions: 2 mg/kg PO q24h vs 4 mg/kg PO q24h, monotherapy; cited from earlier work
[4] = highest dose 4 times higher than lowest dose of benazepril

increase in AUC for a 1 mg increase in dose [1]: 1.54 units
SMILES: C[C@]12CCC(=O)C=C1C=C[C@@H]1[C@@H]2CC[C@@]2(C)[C@H]1CC[C@@]21CCC(=O)O1 [Canrenone, canrenone]

increase in AUC for a 1 mg increase in dose [1]: 1.99 ng·h/mL
SMILES: O=C(O)CN1C(=O)[C@@H](N[C@@H](CCc2ccccc2)C(=O)O)CCc2ccccc21 [Benazeprilat, benazeprilat]

SMILES: CS[C@@H]1CC2=CC(=O)CC[C@]2(C)[C@H]2CC[C@@]3(C)[C@@H](CC[C@@]34CCC(=O)O4)[C@H]12 [TMS, 7‐alpha‐thiomethylspironolactone]
increase in AUC for a 1 mg increase in dose [1]: 1.50 units

SMILES: CCOC(=O)[C@H](CCc1ccccc1)N[C@H]1CCc2ccccc2N(CC(=O)O)C1=O [benazepril]
difference in mean ACE‐S between the highest and lowest doses [2, 4]: −59% | difference in mean Ang1‐7 between the highest and lowest doses [2, 4]: +47% | difference in mean AngII between the highest and lowest doses [2, 4]: −38% | lower values of AngII ([2]; highest dose studied (0.5 mg/kg) compared to the lowest dose studied (0.125 mg/kg)): 38%

SMILES: CC(=O)S[C@@H]1CC2=CC(=O)CC[C@]2(C)[C@H]2CC[C@@]3(C)[C@@H](CC[C@@]34CCC(=O)O4)[C@H]12 [spironolactone]
Dose-dependent differences in RAAS metabolites (including aldosterone) [3]: no dose‐dependent differences in RAAS metabolites (including aldosterone)
